One assay addresses T1, Thromboxane-A synthase (Homo sapiens, UniProt P24557).
T1 sequence (P24557 whole entry): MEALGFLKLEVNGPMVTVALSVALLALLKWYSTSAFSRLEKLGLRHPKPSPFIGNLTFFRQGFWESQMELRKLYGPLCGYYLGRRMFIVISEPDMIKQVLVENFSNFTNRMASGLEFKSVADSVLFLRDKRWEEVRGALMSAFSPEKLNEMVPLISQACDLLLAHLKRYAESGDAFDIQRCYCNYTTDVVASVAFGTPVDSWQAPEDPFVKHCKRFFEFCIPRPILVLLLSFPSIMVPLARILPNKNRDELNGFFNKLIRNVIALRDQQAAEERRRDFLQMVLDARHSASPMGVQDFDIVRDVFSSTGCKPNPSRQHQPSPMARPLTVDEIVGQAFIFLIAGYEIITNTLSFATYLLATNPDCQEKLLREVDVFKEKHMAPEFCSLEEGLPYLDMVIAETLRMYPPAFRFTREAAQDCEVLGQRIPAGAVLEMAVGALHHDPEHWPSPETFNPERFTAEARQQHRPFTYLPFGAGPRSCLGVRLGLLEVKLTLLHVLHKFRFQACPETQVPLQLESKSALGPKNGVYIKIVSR
As to the kind of experiment: In vitro inhibition of thromboxane synthase (TXA2) in human platelet microsomes [reduced formation of TXB2 from prostaglandin H2(PGH2)]. In kind it is functional, Microsome.

Assay [1] deals with T2, Thromboxane-A synthase (Rattus norvegicus) (UniProt P49430).
T2 sequence (whole entry): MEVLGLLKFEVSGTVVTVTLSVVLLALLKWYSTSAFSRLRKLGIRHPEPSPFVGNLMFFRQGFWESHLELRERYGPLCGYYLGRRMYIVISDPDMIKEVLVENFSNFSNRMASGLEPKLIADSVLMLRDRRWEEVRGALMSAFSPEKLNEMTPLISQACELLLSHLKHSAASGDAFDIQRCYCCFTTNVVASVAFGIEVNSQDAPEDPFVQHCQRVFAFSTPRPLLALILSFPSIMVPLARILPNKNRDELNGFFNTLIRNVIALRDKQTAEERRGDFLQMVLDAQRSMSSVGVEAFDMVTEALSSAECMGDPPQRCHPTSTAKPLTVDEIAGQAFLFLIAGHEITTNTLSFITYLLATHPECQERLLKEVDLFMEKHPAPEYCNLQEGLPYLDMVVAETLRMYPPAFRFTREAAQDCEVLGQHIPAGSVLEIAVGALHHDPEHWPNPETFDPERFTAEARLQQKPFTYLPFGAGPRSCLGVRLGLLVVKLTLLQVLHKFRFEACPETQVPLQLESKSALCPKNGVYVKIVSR
The assay is described as follows: Thromboxane synthase inhibitor (TxSI) activity assessed by ex vivo inhibition of serum TXB2 production in rat after Intravenous administration. The class given is functional, organism-based. In a few lines:
(§1)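 Rats dosed intravenously or orally. Blood was then taken, and serum TxB2 production was measured ex vivo. Values are reported as ED50 doses in mg/kg. Oral testing used the same method as intravenous testing.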

In assay [2] the target is Platelet-activating factor receptor (Mus musculus) (UniProt Q62035). As to the kind of experiment: Antagonism of Platelet activating factor (PAF) activity in mice after oral administration, assayed by PAF-induced death. The class given is functional, organism-based. In outline: (§2)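 Mice dosed with test agent intravenously or orally, then injected with a lethal dose of PAF. Protection from PAF-induced death was scored. ED50 was taken as the dose that reduced mortality by 50%. Oral testing used the same method as intravenous testing.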
Platelet-activating factor receptor (Mus musculus), sequence (Q62035 whole entry): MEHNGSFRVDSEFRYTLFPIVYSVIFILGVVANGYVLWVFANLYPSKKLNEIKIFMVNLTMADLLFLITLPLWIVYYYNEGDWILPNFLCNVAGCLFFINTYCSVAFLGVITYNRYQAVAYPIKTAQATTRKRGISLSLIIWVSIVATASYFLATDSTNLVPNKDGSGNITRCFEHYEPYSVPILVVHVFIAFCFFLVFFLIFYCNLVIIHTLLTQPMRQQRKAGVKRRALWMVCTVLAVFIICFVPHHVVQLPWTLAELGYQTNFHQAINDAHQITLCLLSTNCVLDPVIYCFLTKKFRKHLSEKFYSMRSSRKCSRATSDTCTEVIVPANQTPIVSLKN

Assay [3] is described as follows: Inhibition of Platelet activating factor (PAF)- induced platelet aggregation in rabbit platelet rich plasma (PRP). The class given is functional.
Assay [4] deals with Platelet-activating factor receptor (Mus musculus) (UniProt Q62035). As to the kind of experiment: Antagonism of Platelet activating factor (PAF)in mice after Intravenous administration, assayed by PAF-induced death. The class given is functional, organism-based. In outline:
as §2

Assay [5] addresses T2, Thromboxane-A synthase (Rattus norvegicus). The assay is described as follows: Thromboxane synthase inhibitor (TxSI) activity was assessed by ex vivo inhibition of serum TXB2 production in rat after oral administration. The class given is functional, organism-based. In outline: as §1

One may read the IC50 as the concentration at which inhibition is half-maximal. Broadly, the ED50 is the dose that gives a 50% effect, or the effect in half of the subjects.

For `CCOC(=O)CCCCO/N=C(\c1ccc(CN2CCc3c(sc4c3C(c3ccccc3Cl)=NC(C)c3nnc(C)n3-4)C2)cc1)c1cccnc1` (centres undefined), the results for the IC50 (on Thromboxane-A synthase (read-out: IC50); in assay [3]) were 80 nM and 46 nM, respectively. Moreover, the ED50 in assay [1] is 1 mg/kg; in assay [2], greater than 10 mg/kg; in assay [4], 1.35 mg/kg; in assay [5] it was greater than 10 mg/kg.
For the compound `CCOC(=O)CCCCO/N=C(/c1cccnc1)c1cccc(CCCCN2CCc3c(sc4c3C(c3ccccc3Cl)=NC(C)c3nnc(C)n3-4)C2)c1` (centres undefined), the IC50 on Thromboxane-A synthase (read-out: IC50) turned out to be 21 nM; in assay [3] it was 54 nM. Moreover, the ED50 in assay [1] was 0.53 mg/kg; in assay [2], greater than 10 mg/kg; in assay [4], 0.38 mg/kg; in assay [5], 6.9 mg/kg.
On to `Cc1nnc2n1-c1sc3c(c1C(c1ccccc1Cl)=NC2C)CCN(Cc1cccc(/C(=N\OCCCCC(=O)OCc2ccccc2)c2cccnc2)c1)C3` (centres undefined), for which the IC50 at Thromboxane-A synthase (read-out: IC50) came out at 465 nM; in assay [3], 98 nM. Also, the ED50 in assay [1] was greater than 1 mg/kg; in assay [2], greater than 10 mg/kg; in assay [4], 0.54 mg/kg.
With `Cc1nnc2n1-c1sc3c(c1C(c1ccccc1Cl)=NC2C)CCNC3` (centres undefined), the IC50 on Thromboxane-A synthase (read-out: IC50) was greater than 1000 nM; in assay [3], 245 nM. Moreover, the 50% effective dose (ED50) in assay [4] was greater than 5 mg/kg.
Regarding `CCOC(=O)CCCCO/N=C(\c1ccc(C(=O)N2CCc3c(sc4c3C(c3ccccc3Cl)=NC(C)c3nnc(C)n3-4)C2)cc1)c1cccnc1` (centres undefined), the median effective dose (ED50) in assay [1] was greater than 1 mg/kg; in assay [2], 0.5 mg/kg; in assay [4], 0.2 mg/kg. The same compound had an IC50 in assay [3] of 100 nM.
`O=C(O)CCCC/C=C(/c1ccccc1)c1cccnc1`: the median effective dose (ED50) came to 0.01 mg/kg in assay [1] and 0.05 mg/kg in assay [5].
Turning to `CCOC(=O)CCCCO/N=C(/c1cccnc1)c1cccc(CN2CCc3c(sc4c3C(c3ccccc3Cl)=NC(C)c3nnc(C)n3-4)C2)c1` (centres undefined), the values for the 50% inhibitory concentration (IC50) (on Thromboxane-A synthase (read-out: IC50); in assay [3]) were 59 nM and 47 nM, respectively. Besides, the ED50 in assay [1] was 0.1 mg/kg; in assay [2], greater than 10 mg/kg; in assay [4], 0.2 mg/kg; in assay [5], greater than 10 mg/kg.
Regarding `CCOC(=O)CCCC/C=C(/c1cccnc1)c1cccc(CN2CCc3c(sc4c3C(c3ccccc3Cl)=NC(C)c3nnc(C)n3-4)C2)c1` (centres undefined), the concentration for half-maximal inhibition (IC50) on Thromboxane-A synthase (read-out: IC50) was 68 nM; in assay [3], 39 nM. Also, the 50% effective dose (ED50) is 0.71 mg/kg in assay [1], greater than 10 mg/kg in assay [2], 0.6 mg/kg in assay [4] and 3.2 mg/kg in assay [5].
For the compound `CCOC(=O)CCCCO/N=C(/c1cccnc1)c1cccc(CN2CCc3c(sc4c3C(c3ccccc3Cl)=NCc3nnc(C)n3-4)C2)c1`, the IC50 on Thromboxane-A synthase (read-out: IC50) amounted to 65 nM; in assay [3], 200 nM. Besides, the ED50 is 0.1 mg/kg in assay [1], greater than 10 mg/kg in assay [2], 0.8 mg/kg in assay [4] and greater than 10 mg/kg in assay [5].
In the case of `CCOC(=O)CCCCO/N=C(\c1ccc(CC(=O)N2CCc3c(sc4c3C(c3ccccc3Cl)=NC(C)c3nnc(C)n3-4)C2)cc1)c1cccnc1` (centres undefined), the IC50 at Thromboxane-A synthase (read-out: IC50) came out at 69 nM; in assay [3] it was 85 nM. Also, the ED50 was greater than 1 mg/kg in assay [1], greater than 10 mg/kg in assay [2] and 4.2 mg/kg in assay [4].
For the compound `CCOC(=O)C1=C(c2ccc(-n3c(C)nc4cnccc43)cc2)NC(C)=C(C(=O)Nc2ccccn2)C1c1ccccc1Cl` (centres undefined), the 50% inhibitory concentration (IC50) result on Thromboxane-A synthase was “Not Active”. Besides, the 50% effective dose (ED50) was found to be 1.55 mg/kg in assay [2] and 0.1 mg/kg in assay [4].
Turning to `Cc1nnc2n1-c1sc3c(c1C(c1ccccc1Cl)=NC2C)CCN(Cc1cccc(/C(=N\OCCCCC(=O)OCCN2CCOCC2)c2cccnc2)c1)C3` (centres undefined), the half-inhibitory concentration (IC50) on Thromboxane-A synthase (read-out: IC50) worked out at 151 nM; in assay [3] it was 81 nM. Moreover, the ED50 in assay [1] was 0.77 mg/kg; in assay [2] it was greater than 10 mg/kg; in assay [4], 0.54 mg/kg; in assay [5], 8.9 mg/kg.
Take `CCOC(=O)CCCCO/N=C(/c1cccnc1)c1cccc(C(=O)N2CCc3c(sc4c3C(c3ccccc3Cl)=NC(C)c3nnc(C)n3-4)C2)c1` (centres undefined): the results for the ED50 in assay [1], in assay [2] and in assay [4] were greater than 1 mg/kg, 2.3 mg/kg and 0.47 mg/kg, respectively. Moreover, it took 60 nM to reach half-maximal inhibition in assay [3] (IC50).
Turning to `CCOC(=O)CCCCO/N=C(/c1cccnc1)c1cccc(CCCC(=O)N2CCc3c(sc4c3C(c3ccccc3Cl)=NC(C)c3nnc(C)n3-4)C2)c1` (centres undefined), the concentration for half-maximal inhibition (IC50) worked out at 41 nM on Thromboxane-A synthase (read-out: IC50) and 39 nM in assay [3]. The ED50 in assay [1] is greater than 1 mg/kg; in assay [2] it was greater than 10 mg/kg; in assay [4], 1.05 mg/kg.
`CCOC(=O)CCCCO/N=C(\c1ccccc1)c1cccnc1`: the 50% inhibitory concentration (IC50) at Thromboxane-A synthase (read-out: IC50) came out at 1 nM. The ED50 was 0.01 mg/kg in assay [1] and greater than 0.1 mg/kg in assay [5].
As to `Cc1nnc2n1-c1sc3c(c1C(c1ccccc1Cl)=NC2C)CCN(Cc1cccc(/C(=N\OCCCCC(=O)O)c2cccnc2)c1)C3` (centres undefined), the 50% inhibitory concentration (IC50) on Thromboxane-A synthase (read-out: IC50) is 24 nM; in assay [3], 980 nM. In addition, the ED50 in assay [1] is 1 mg/kg; in assay [2], greater than 10 mg/kg; in assay [4], 0.47 mg/kg; in assay [5], 10 mg/kg.
Turning to `O=C(O)/C=C/c1ccc(Cn2ccnc2)cc1`, the figures for the ED50 in assay [1] and in assay [5] were 0.02 mg/kg and 0.1 mg/kg, respectively.
For the compound `CCCNC(=O)CCCCO/N=C(/c1cccnc1)c1cccc(CN2CCc3c(sc4c3C(c3ccccc3Cl)=NC(C)c3nnc(C)n3-4)C2)c1` (centres undefined), the results for the IC50 (at Thromboxane-A synthase (read-out: IC50); in assay [3]) were 540 nM and 71 nM, respectively. Besides, the ED50 was greater than 1 mg/kg in assay [1], greater than 10 mg/kg in assay [2] and 0.54 mg/kg in assay [4].
The matching figures for `CCOC(=O)CCCCO/N=C(\c1ccc(COCC(=O)N2CCc3c(sc4c3C(c3ccccc3Cl)=NC(C)c3nnc(C)n3-4)C2)cc1)c1cccnc1` (centres undefined): 58 nM, 60 nM, greater than 1 mg/kg, greater than 10 mg/kg and 4.2 mg/kg.
On to `CCOC(=O)CCCCO/N=C(/c1cccnc1)c1ccccc1C(=O)N1CCc2c(sc3c2C(c2ccccc2Cl)=NC(C)c2nnc(C)n2-3)C1` (centres undefined), for which the values for the IC50 (at Thromboxane-A synthase (read-out: IC50); in assay [3]) were greater than 1000 nM and 200 nM, respectively. Besides, the ED50 was greater than 1 mg/kg in assay [1], greater than 10 mg/kg in assay [2] and 2.4 mg/kg in assay [4].
As to `Cc1nnc2n1-c1sc3c(c1C(c1ccccc1Cl)=NC2C)CCN(Cc1cccc(/C(=N\OCCCCC(=O)OCCCc2cccnc2)c2cccnc2)c1)C3` (centres undefined), the 50% inhibitory concentration (IC50) was greater than 1000 nM at Thromboxane-A synthase (read-out: IC50) and 65 nM in assay [3]. Moreover, the ED50 in assay [1] is greater than 1 mg/kg; in assay [2], greater than 10 mg/kg; in assay [4] it was 0.54 mg/kg.
In the case of `CCOC(=O)CCCC/C=C(\c1ccc(CN2CCc3c(sc4c3C(c3ccccc3Cl)=NC(C)c3nnc(C)n3-4)C2)cc1)c1cccnc1` (centres undefined), the figures for the IC50 (on Thromboxane-A synthase (read-out: IC50); in assay [3]) were 72 nM and 32 nM, respectively. In addition, the 50% effective dose (ED50) in assay [1] was determined as 1 mg/kg; in assay [2], 1.6 mg/kg; in assay [4], 0.55 mg/kg; in assay [5], 5.2 mg/kg.

Values taken from ChEMBL document CHEMBL1135874, “Novel agents combining platelet activating factor (PAF) receptor antagonist with thromboxane synthase inhibitor (TxSI)” (Bioorg Med Chem Lett, 2002).
